Assay outcomes (PubChem)
C2C12 statin = suppressors of simvastatin-induced myotoxicity in C2C12 myotubes. 0.78% of 330,000 active. ATP luminescence, 48 h; scaled: DMSO 0, geranylgeraniol control 100. rescue of ATP level, % at 7.49 µM;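 active = mean ATP rescue above about 67%, or every replicate alone reaching that limit, limit read from the data, passing the limit was not always enough; inconclusive = no clear call, values can overlap the other calls; inactive = mean under the limit and some replicate under it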;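 note: myotubes were challenged with 10 µM simvastatin during compound exposure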
Xi reactivation = X-chromosome reactivation activator; activation, % at 7.58 µM; XiGFP mouse fibroblasts, % GFP-positive cells imaging, 3 d; cells co-treated with 5-aza-dC sensitizer; scaled so ellipticine positive control = 100%; 0.055% of 360,000 active;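 active = mean normalized replicate activation at least 10% and every replicate at or above 10%; inconclusive = only one of the two criteria met; inactive = mean below 10% and not all replicates reach 10%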
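System: 68-5-11 XiGFP fibroblast line; Timing: 3 days compound exposure; Compound dosing: one concentration, pinned; Benchmarks: positive control ellipticine, 6 µM final; Buffer or medium: DMEM containing 5-aza-dC.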
E-sel inducer = E-selectin induction on HUVECs. P16581. HUVEC E-selectin immunofluorescence imaging; normalized: neutral wells 0, TNF-alpha wells 100. activation, % at 7.58 µM. 0.37% of 260,000 active. AID 686992;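 active = mean E-selectin-positive cell signal at least 10% of the positive control, reached in at least 60% of replicates, without over 20% cell loss; inconclusive = no rule given, readout overlaps actives, possibly toxicity-flagged; inactive = the rest, including those meeting only one limit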
Target sequence (P16581 whole entry, looked up): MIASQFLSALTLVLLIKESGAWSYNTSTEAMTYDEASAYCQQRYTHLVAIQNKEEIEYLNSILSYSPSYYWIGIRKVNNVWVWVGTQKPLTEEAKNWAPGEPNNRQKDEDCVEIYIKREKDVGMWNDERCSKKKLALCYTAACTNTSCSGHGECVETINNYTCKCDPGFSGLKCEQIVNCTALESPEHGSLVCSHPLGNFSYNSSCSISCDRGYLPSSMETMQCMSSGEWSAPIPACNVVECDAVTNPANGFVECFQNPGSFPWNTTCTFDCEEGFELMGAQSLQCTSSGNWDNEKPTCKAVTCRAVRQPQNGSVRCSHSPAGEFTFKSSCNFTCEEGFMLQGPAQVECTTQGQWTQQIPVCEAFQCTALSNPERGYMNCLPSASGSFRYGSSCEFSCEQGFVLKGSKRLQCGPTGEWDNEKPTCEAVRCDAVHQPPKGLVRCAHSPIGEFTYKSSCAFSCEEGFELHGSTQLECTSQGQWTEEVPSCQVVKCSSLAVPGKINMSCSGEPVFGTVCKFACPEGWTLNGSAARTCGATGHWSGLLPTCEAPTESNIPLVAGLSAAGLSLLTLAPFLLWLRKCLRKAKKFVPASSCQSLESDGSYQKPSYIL
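System: HUVEC, human umbilical vein endothelial cells; quantity: 3,000 cells/well; buffer or medium: EGM-2 medium, gelatin-coated wells; dosing: single-point compound dose; detection: immunofluorescence imaging; evaluation: % PE-positive cells; benchmarks: TNF-alpha, DMSO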
PglD DTNB = PglD (C. jejuni) enzyme inhibition | purified PglD enzyme, DTNB colorimetric CoA detection | 0.098% of 360,000 active | inhibition, % at 12.5 µM; in the data active = inhibition above about 16%, passing the limit was not always enough; inconclusive = no clear call, values can overlap the other calls
FGF22 binding = binders of recombinant human FGF22 by thermal shift | Q9HCT0 | SYPRO orange fluorescence; percent of sucrose octasulfate shift, DMSO zero | activity (Tm shift, normalised), % at 9.99 µM | 1.5% of 340,000 active | AID 651658;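 active = mean Tm shift, scaled 0 neutral to 100 positive control, at about 1.3% or above, every replicate too, limit read from the data; inconclusive = no clear call, values can overlap the other calls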
Target sequence (Q9HCT0 whole entry, looked up): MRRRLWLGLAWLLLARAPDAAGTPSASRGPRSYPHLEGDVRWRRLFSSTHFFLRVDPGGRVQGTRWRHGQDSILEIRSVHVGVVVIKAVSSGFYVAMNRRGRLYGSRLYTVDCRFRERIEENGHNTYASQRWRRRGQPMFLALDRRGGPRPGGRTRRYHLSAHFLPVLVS
DENV2 CPE = inhibitors of DENV2 cytopathic effect; DENV2-infected cells, cytopathic effect rescue, plate reader; AID 651640; 1.7% of 350,000 active; CPE inhibition, % at 9.99 µM; in the data active = CPE inhibition above about 20%, passing the limit was not always enough; inconclusive = no clear call, values can overlap the other calls; tested in BHK-21 cells
Large screens that a line does not name were inactive. Hits are enriched below; roughly 3.3% of the tested compounds scored in any of these assays.

C[C@@H]1CN([C@H](C)CO)C(=O)c2cc(NC(=O)CCC(F)(F)F)ccc2O[C@@H](C)CCCCO[C@@H]1CN(C)C(=O)C1CCCCC1	DENV2 CPE 88 (no result: C2C12 statin)
COCC(=O)N(C)C[C@@H]1Oc2ncc(C#C[C@@H](C)O)cc2C(=O)N([C@@H](C)CO)C[C@H]1C	none
O=c1[nH][nH]c(-c2ccccc2)c1C=Nc1ccc(F)cc1F	FGF22 binding 43.9 (no result: E-sel inducer)
CCCCCCCC(=O)Nc1cc(C(=O)NCc2ccc(C)cc2)ccc1N1CCC2(CC1)CC(c1ccccc1)=NO2	DENV2 CPE 27 (no result: E-sel inducer)
CCCC#Cc1cnc2c(c1)C(=O)N([C@H](C)CO)C[C@H](C)[C@H](CN(C)C(=O)c1cccnc1)O2	DENV2 CPE inconclusive (no result: FGF22 binding)
CO[C@H]1CN(C)C(=O)c2cc(NC(=O)c3ccno3)ccc2OC[C@@H](C)NC[C@@H]1C	none
Cc1ccc(S(=O)(=O)Nc2ccc3c(c2)C(=O)N([C@@H](C)CO)C[C@@H](C)[C@H](CN(C)C(=O)NC2CCCCC2)O3)cc1	none
CN1C[C@@H]2[C@H](c3ccccc31)[C@H](CO)N2Cc1ccccc1Cl	none
COC(=O)C[C@H]1CC[C@@H](NS(=O)(=O)c2ccccc2F)[C@@H](CO)O1	none
Cc1ccc(S(=O)(=O)N[C@H]2CC[C@H](CCNC(=O)C3CCCC3)O[C@@H]2CO)cc1	DENV2 CPE 72
Cn1cc(-c2ccccc2C(N)=O)c(=O)c2cc(Cl)ccc21	none
C[C@@H]1CCCCO[C@@H](CN(C)CC2CCCCC2)[C@@H](C)CN([C@@H](C)CO)C(=O)c2cc(NC(=O)CCC(F)(F)F)ccc2O1	DENV2 CPE 30 (no result: C2C12 statin)
CO[C@@H]1CN(C)C(=O)c2ccc(NS(=O)(=O)c3cccc(F)c3)cc2OC[C@@H](C)N(Cc2cc(F)ccc2F)C[C@@H]1C	none
Cc1noc(C)c1NC(=O)Nc1ccc2c(c1)C(=O)N([C@H](C)CO)C[C@@H](C)[C@@H](CN(C)Cc1ccccc1)OCCCC[C@@H](C)O2	none (no result: C2C12 statin, FGF22 binding)
NC(=O)NC(CC(=O)NCCCc1ccccc1)c1ccccc1Cl (stereo not given)	FGF22 binding 43.5 (no result: C2C12 statin, PglD DTNB)
COc1cccc(C(=O)Nc2cccc(-c3nc4ncccc4o3)c2C)c1	none (no result: Xi reactivation, E-sel inducer, FGF22 binding, DENV2 CPE)
C[C@H](CO)N1C[C@H](C)[C@H](CN(C)S(C)(=O)=O)Oc2ncccc2C1=O	none (no result: C2C12 statin)
Cn1cnc(S(=O)(=O)N[C@H]2CC[C@H](CC(=O)NCC3CCCCC3)O[C@@H]2CO)c1	none
COc1ccc(-c2cnc3c(c2)C(=O)N([C@@H](C)CO)C[C@H](C)[C@@H](CN(C)Cc2cccnc2)O3)cc1	none
COc1ccc(C(c2sc3ncnn3c2O)N2CC(C)OC(C)C2)cc1OC (stereo not given)	DENV2 CPE 74.6 (no result: E-sel inducer)
CN(C)CC#Cc1cccc(-c2nc(C(=O)N[C@@H]3CCN(Cc4ccccc4)C3)cc3c2[C@H](CCO)N(S(=O)C(C)(C)C)C3)c1 (stereo not given in full)	DENV2 CPE 48 (no result: C2C12 statin, Xi reactivation, E-sel inducer, PglD DTNB)
OC[C@@H]1[C@H](c2ccccc2)C2(CN(Cc3cccnc3)C2)N1Cc1ccncc1	DENV2 CPE 20 (no result: C2C12 statin, PglD DTNB)
Cc1nnsc1C(=O)N1CCCC(Nc2ccc(F)c(F)c2)C1 (stereo not given)	FGF22 binding 57
COCCOC(=O)C1=C(C)NC(=S)NC1c1cccs1 (stereo not given)	FGF22 binding 43.4
COc1cc(C)c(Br)cc1S(=O)(=O)NCc1ccccc1	none (no result: Xi reactivation, E-sel inducer, DENV2 CPE)
Cc1ccc(NC(=O)c2cc(C(=O)Nc3ccc(C)cc3)n(C)n2)cc1	DENV2 CPE 41.6 (no result: C2C12 statin, E-sel inducer, PglD DTNB)
COc1ccc2c3c([nH]c2c1)[C@H](CO)N(C(=O)Nc1c(C)noc1C)CC31CCN(CC2CC2)CC1	DENV2 CPE 42.1 (no result: C2C12 statin, PglD DTNB)
O=C(Cc1ccncc1)NCC[C@H]1CC[C@@H](NC(=O)C2CC2)[C@@H](CO)O1	none
O=c1c2cc(Cl)ccc2nc(-c2ccccc2)n1O	FGF22 binding 46 (no result: C2C12 statin, E-sel inducer, PglD DTNB)
C[C@@H]1CCCCO[C@H](CN(C)C(=O)Nc2ccccc2)[C@H](C)CN([C@H](C)CO)C(=O)c2cc(NS(=O)(=O)c3cn(C)cn3)ccc2O1	none (no result: C2C12 statin)
C[C@@H]1CCCCO[C@H](CN(C)S(=O)(=O)c2ccc(F)cc2)[C@@H](C)CN([C@@H](C)CO)C(=O)c2cc(NS(C)(=O)=O)ccc2O1	DENV2 CPE 29
CCN(CC)CCCNC(=S)N1CCn2c(nc3ccccc32)C1	none (no result: Xi reactivation, E-sel inducer, FGF22 binding, DENV2 CPE)
Cc1noc(C)c1S(=O)(=O)N(C)C[C@@H]1Oc2ccc(NS(=O)(=O)c3ccc(F)cc3)cc2C(=O)N([C@H](C)CO)C[C@@H]1C	none (no result: C2C12 statin, PglD DTNB, FGF22 binding, DENV2 CPE)
CCN(CC)S(=O)(=O)c1ccc(/C=C/C(=O)OCC(=O)Nc2ccc(C(N)=O)cc2)cc1	FGF22 binding 43.3 (no result: C2C12 statin, E-sel inducer, PglD DTNB)
O=C(Cn1cccn1)N1CCCC(Nc2ccc(F)c(F)c2)C1 (stereo not given)	DENV2 CPE 27
O=C(C[C@@H]1CC[C@@H](NC(=O)NC2CCCCC2)[C@@H](CO)O1)NCc1ccc(F)cc1	DENV2 CPE 39
CCOc1ccc(OCCOCCOc2c(Cl)cccc2Cl)cc1	C2C12 statin 133 (no result: Xi reactivation, E-sel inducer, FGF22 binding, DENV2 CPE)
CCOC(=O)N(C)c1ccc(C(O)(C(F)(F)F)C(F)(F)F)cc1	C2C12 statin 71 (no result: Xi reactivation, E-sel inducer, FGF22 binding, DENV2 CPE)
COc1ccc(S(=O)(=O)N(C)C[C@H]2Oc3ccc(NC(=O)Nc4ccc5c(c4)OCO5)cc3CC(=O)N([C@H](C)CO)C[C@H]2C)cc1	E-sel inducer 36.3
Cc1ccc(S(=O)(=O)N[C@@H]2CC[C@@H](CCNC(=O)C3CCCC3)O[C@@H]2CO)cc1	none
CNS(=O)(=O)c1ccc2nc(NC(=O)/C=C/c3ccco3)sc2c1	FGF22 binding 43 (no result: C2C12 statin, PglD DTNB)
Cc1cc(C)cc(N(C(=O)c2nsc(Cl)c2Cl)C(C(=O)NC2CCCC2)c2ccc(O)cc2)c1 (stereo not given)	none (no result: C2C12 statin, E-sel inducer, PglD DTNB)
C/C=C/c1cccc(-c2nc(C(=O)N3CCN(C)CC3)cc3c2[C@H](CCO)N(C(=O)NC(C)C)C3)c1	none (no result: C2C12 statin, PglD DTNB)
O=C(C[C@@H]1C[C@@H]2c3cc(NC(=O)Nc4ccccc4F)ccc3O[C@@H]2[C@H](CO)O1)NC1CCCC1	DENV2 CPE 49
CNC(=S)NCC(O)c1ccc([N+](=O)[O-])cc1 (stereo not given)	FGF22 binding 44 (no result: C2C12 statin, E-sel inducer, PglD DTNB)
COc1ccc(N2C(=O)N3[C@H](c4cccc(C)c4)[C@@H]4C(=O)N(Cc5ccccc5)C(=O)[C@@H]4[C@]3(Cc3ccccc3)C2=O)cc1	DENV2 CPE 82.1 (no result: C2C12 statin, PglD DTNB)
C[C@H]1CN([C@@H](C)CO)C(=O)c2cc(NS(=O)(=O)c3cn(C)cn3)ccc2O[C@H]1CN(C)Cc1ccc(-c2ccccc2)cc1	none
CC(=O)OCC(O)C1(O)CCC2C3CCC4=CC(=O)CCC4(C)C3C(O)CC21C (stereo not given)	DENV2 CPE 22 (no result: Xi reactivation, E-sel inducer)
COC1=CC(=O)OC(c2cccc([N+](=O)[O-])c2)C1 (stereo not given)	DENV2 CPE 41 (no result: C2C12 statin, PglD DTNB)
COc1cccc(NC(=O)N(C)C[C@@H]2Oc3cc(-c4ccccc4F)ccc3S(=O)(=O)N([C@H](C)CO)C[C@H]2C)c1	none
COc1ccc(N(C(=O)c2ccco2)S(=O)(=O)c2ccc(F)cc2)cc1	none (no result: Xi reactivation, E-sel inducer, FGF22 binding, DENV2 CPE)
